Results filed as inconclusive are left out.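 Rule for the calls, unless noted: active = viability increase at or above a cutoff of the median across tested compounds plus 3 SD (cut at about 8.5% in these data, passing the limit was not always enough); inconclusive = some gains above the cutoff, reason not given; inactive = the rest.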
Legend:
[1] = S. cerevisiae growth inhibition in permissive medium (OD615), pilot counter-assay for S. cerevisiae lifespan shortening project, permissive growth control (AID 705;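 active = growth inhibition above 25% in both replicates, a cutoff set 3 SD above the mean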); settings: OD615, 24 h, at 10 µM, stronger effect = higher value
Outline: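 System: S. cerevisiae with engineered DeaD lifespan system / Measured by: absorbance (optical density) at 615 nm / Read-out: reduction in yeast growth (OD615) / Times: 4 h cell pre-growth, 24 h exposure at 30 °C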

[2] = S. cerevisiae growth inhibition in restrictive medium, OD615, pilot screen, restrictive growth control, yeast lifespan reduction project (AID 706;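 active = growth inhibition above a set limit, 3 SD over mean compound inhibition, in both replicates, cut at about 43% in these data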;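 note: modified DeaD lifespan yeast strain shifted to restrictive glucose medium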); settings: OD615, 48 h, at 10 µM, stronger effect = higher value
Outline: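 System: Engineered S. cerevisiae DeaD strain | Buffer or medium: Glucose-based CSMM-D restrictive medium | Schedule: 4 h pre-incubation, 48 h exposure at 30 °C | Technique: Optical density at 615 nm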

[3] = doxorubicin toxicity protection in MRP-1 cells – H69AR cells, CellTiter-Glo, duplicate, MRP-1 activator project, pilot screen (AID 807); settings: H69AR viability with doxorubicin, CellTiter-Glo luminescence; at 10 µM; stronger effect = higher value;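 note: compound pretreatment 18-22 h then 72 h combined with doxorubicin; 0% = doxorubicin alone and 100% = vehicle without doxorubicin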
[4] = viability of HCT116 without oncogenic beta-catenin – human colon tumor cells, pilot screen (AID 823;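 active = cell viability at or below a set limit in both duplicate runs, the limit being the all-compound median minus 4 SD, cut at about 23% in these data, passing the limit was not always enough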;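 note: 0% = wells killed by 20 µM Hyamine and 100% = untreated DMSO cell wells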); settings: HCT116 beta-catenin knockout viability, CellTiter-Glo, 60 h; at 10 µM; stronger effect = lower value
[5] = viability of PTEN-null HCT116 cells – cell-based, HCT116 clonal line, CellTiter-Glo, pilot screen (AID 824;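 active = viability at or below 27.92% in each of two runs, the all-compound median minus 4 SD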;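 note: 0% = 20 µM Hyamine control and 100% = vehicle cell control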); settings: HCT116 PTEN-deleted viability, 60 h, at 10 µM, stronger effect = lower value
[6] = RAM pathway blockade in budding yeast – dse1pr::URA3 reporter, 5-FOA selection, pilot screen (AID 869;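 active = inhibition over a set limit, the all-compound mean plus 3 SD, in both replicate runs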;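 note: 0% = DMSO wells with no growth and 100% = 10 µM 1-NA-PP1 with full growth; RAM network block rescues cells from 5-FOA so hits raise OD615 growth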); settings: S. cerevisiae dse1pr::URA3 5-FOA growth, OD615, 2 d; at 10 µM; stronger effect = higher value; strain carries analog-sensitive mutant Cbk1 kinase
[7] = RAM signaling pathway blockade in yeast – S. cerevisiae, Pdr1DBD-CYC8 efflux-inhibited sensitized strain, primary screen (AID 1298;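 active = RAM network inhibition above 8.4% in each of two replicates, 3 SD over the compound average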;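 note: 0% = DMSO untreated cells without growth and 100% = 10 µM 1-NA-PP1 full growth; higher means more yeast growth rescued from 5-FOA killing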); settings: S. cerevisiae cbk1-as DSE1-URA3 strain, 5-FOA growth OD615, 2 d; at 50 µM; stronger effect = higher value

CSc1cccc(NC(=O)CN(c2ccc(C)cc2C)S(C)(=O)=O)c1
inactive: growth inhibition [1] -12.5% | growth inhibition [2] -9.39% | viability increase [3] -1.07% | viability [4] 76.8% | viability [5] 67.8% | inhibition [6] 1.02% | RAM network inhibition [7] 2.43%

CCN1CCN(c2ncnc3c2cnn3-c2ccccc2)CC1
inactive: growth inhibition [1] -13.8% | growth inhibition [2] -7.68% | viability increase [3] 1.69% | viability [4] 102% | viability [5] 89.8% | inhibition [6] 1.7% | RAM network inhibition [7] 2.03%

CCOC(=O)C(C)n1cnc2c(nnn2-c2cccc(Cl)c2)c1=O (configuration not stated)
inactive: growth inhibition [1] -4.37% | growth inhibition [2] -3.95% | viability increase [3] 1.78% | viability [4] 102% | viability [5] 92.6% | inhibition [6] 2.58% | RAM network inhibition [7] 4.24%

Cc1cc(=O)[nH]c(SCc2cc(Cl)ccc2OC(F)F)n1
inactive: growth inhibition [1] -4.67% | growth inhibition [2] 15.1% | viability increase [3] -1.54% | viability [4] 98.2% | viability [5] 92.1% | inhibition [6] 1.62% | RAM network inhibition [7] 5.32%

COc1ccc(NC2=CC(=O)CC(C)(C)C2)cc1OC
inactive: growth inhibition [1] -5.52% | growth inhibition [2] -8.65% | viability increase [3] -3.58% | viability [4] 96.8% | viability [5] 89.2% | inhibition [6] 0.975% | RAM network inhibition [7] 0.37%

O=C(Nc1sc2c(c1C(=O)O)CCCC2)c1cccs1
inactive: growth inhibition [1] 5.62% | growth inhibition [2] 15.9% | viability increase [3] -1.03% | viability [4] 79.5% | viability [5] 57% | inhibition [6] -1.22% | RAM network inhibition [7] -2.15%

CCOc1cccc(-c2nc(C(N)=O)c3[nH]c(=O)n(-c4cccc(Cl)c4)c3n2)c1O
inactive: growth inhibition [1] -2.52% | growth inhibition [2] -7.1% | viability increase [3] -2.06% | viability [4] 101% | viability [5] 93.1% | inhibition [6] 0.85% | RAM network inhibition [7] 2.67%

O=C(CC1CCCCC1)NCCCN1CCOCC1
inactive: growth inhibition [1] 1.88% | growth inhibition [2] -3.55% | viability increase [3] 1.14% | viability [4] 92% | viability [5] 102% | inhibition [6] 1.58% | RAM network inhibition [7] 1.38%

CCOC(=O)C1CCCN(c2c(Nc3cccc(C)c3)c(=O)c2=O)C1 (configuration not stated)
inactive: growth inhibition [1] -6.7% | growth inhibition [2] 2.08% | viability increase [3] -2.71% | viability [4] 104% | viability [5] 93.2% | inhibition [6] -0.555% | RAM network inhibition [7] 2.72%

CCCN1C(=O)c2cc(C(=O)NC3CCCC3)ccc2C1O (configuration not stated)
inactive: growth inhibition [1] -10.3% | growth inhibition [2] -1.61% | viability increase [3] -2.46% | viability [4] 103% | viability [5] 95.5% | inhibition [6] 0.125% | RAM network inhibition [7] 9.43%

CC1CCCCN1C(=O)CSCC(=O)Nc1nc(-c2cccs2)cs1 (configuration not stated)
inactive: growth inhibition [1] 2.07% | growth inhibition [2] -3.92% | viability increase [3] -4.62% | viability [4] 99.2% | viability [5] 94.6% | inhibition [6] 0.505% | RAM network inhibition [7] 1.69%

CSc1oc(-c2ccc(F)cc2)nc1S(=O)(=O)c1ccccc1
inactive: growth inhibition [1] -2.16% | growth inhibition [2] 0.385% | viability increase [3] -1.13% | viability [4] 97.2% | viability [5] 93.7% | inhibition [6] 0.585% | RAM network inhibition [7] 4.67%

CN1CCN(C(=O)c2cn(C)c3ccc(S(=O)(=O)N(C)C4CCCCC4)cc3c2=O)CC1
inactive: growth inhibition [1] -7.8% | growth inhibition [2] -13.2% | viability increase [3] -2.39% | viability [4] 102% | viability [5] 101% | inhibition [6] 0% | RAM network inhibition [7] -0.26%

COCCn1c(SCC(N)=O)nc2c(c1=O)SC(C)C2 (configuration not stated)
inactive: growth inhibition [1] -1.48% | growth inhibition [2] -3.57% | viability increase [3] 0.08% | viability [4] 99.4% | viability [5] 97% | inhibition [6] 1.84% | RAM network inhibition [7] 5.52%

CCOC(=O)N1CCN(C(=O)CSc2nc3c(cnn3-c3ccccc3)c(=O)[nH]2)CC1
inactive: growth inhibition [1] -2.34% | growth inhibition [2] -4.3% | viability increase [3] -4.92% | viability [4] 98.9% | viability [5] 99% | inhibition [6] 0.19% | RAM network inhibition [7] -1.2%

O=c1c(/C=N/O)c(Nc2ccccc2)nc2ccccn12
inactive: growth inhibition [1] -10.8% | growth inhibition [2] 10.2% | viability increase [3] -6.27% | viability [4] 93.8% | viability [5] 76.5% | inhibition [6] 0.56% | RAM network inhibition [7] 4.18%

Cc1nn(CCCC(=O)N2CCc3ccccc3C2)c(=O)c2cc3sccc3n12
inactive: growth inhibition [1] -4.89% | growth inhibition [2] -14.2% | viability increase [3] -1.17% | viability [4] 97% | viability [5] 88.1% | inhibition [6] 1.39% | RAM network inhibition [7] 0.42%

N#Cc1cnn(CC2CCCCC2)c1N
inactive: growth inhibition [1] -15.6% | growth inhibition [2] -8.75% | viability increase [3] -0.89% | viability [4] 89.4% | viability [5] 93.2% | inhibition [6] 1.57% | RAM network inhibition [7] 3.68%

COc1cccc(-c2cc(N)nn2C(=O)Nc2ccc(Cl)cc2)c1
inactive: growth inhibition [1] -15.4% | growth inhibition [2] -29.3% | viability increase [3] -2.28% | viability [4] 105% | viability [5] 90.7% | inhibition [6] -0.025% | RAM network inhibition [7] 0.22%

C=C(C)Cn1c(SCC(=O)O)nc2c1c(=O)[nH]c(=O)n2C
inactive: growth inhibition [1] -15.9% | growth inhibition [2] -14% | viability increase [3] 1.02% | viability [4] 96.7% | viability [5] 98.8% | inhibition [6] 0.63% | RAM network inhibition [7] 3.24%

COC(=O)c1c(C(=O)OC)c2n(c1C)Cc1ccccc1C2
inactive: growth inhibition [1] -4.47% | growth inhibition [2] -1.14% | viability increase [3] -1.39% | viability [4] 86.6% | viability [5] 90.2% | inhibition [6] 1.85% | RAM network inhibition [7] 1.43%

CC(Nc1ncnc2nc[nH]c12)c1ccccc1 (configuration not stated)
inactive: growth inhibition [1] -8.48% | growth inhibition [2] 10.5% | viability increase [3] -1.31% | viability [4] 95.3% | viability [5] 88.9% | inhibition [6] 0.985% | RAM network inhibition [7] 4.02%

CCOC(=O)C1=C(C)Nc2nc(SCc3cccnc3)nn2C1c1ccc(OC)cc1 (configuration not stated)
inactive: growth inhibition [1] -6.41% | growth inhibition [2] 2.46% | viability increase [3] -2.64% | viability [4] 98.7% | viability [5] 89% | inhibition [6] 0.58% | RAM network inhibition [7] 4.49%

CC(CCc1ccccc1)NC(=O)CN1CCOc2ccccc21 (configuration not stated)
inactive: growth inhibition [1] -7.73% | growth inhibition [2] -1.32% | viability increase [3] -5.58% | viability [4] 84.1% | viability [5] 83.1% | inhibition [6] 0.595% | RAM network inhibition [7] 3.72%

CCCCOC(=O)C(C)Oc1ccc(=O)n(-c2ccccc2)n1 (configuration not stated)
inactive: growth inhibition [1] -4.39% | growth inhibition [2] -6.44% | viability increase [3] -1.41% | viability [4] 98% | viability [5] 88.4% | inhibition [6] 1.26% | RAM network inhibition [7] 2.76%

CCOc1ccc(N(CC(=O)N2CCCC2)S(=O)(=O)c2c(C)noc2C)cc1
inactive: growth inhibition [1] -10.4% | growth inhibition [2] 3.47% | viability increase [3] -1.24% | viability [4] 98.3% | viability [5] 95.6% | inhibition [6] 1.08% | RAM network inhibition [7] 10.7%

Cc1onc(-c2c(F)cccc2Cl)c1C(=O)OCC(=O)Nc1c(C)n(C)n(-c2ccccc2)c1=O
inactive: growth inhibition [1] -3.96% | growth inhibition [2] -1.53% | viability increase [3] -0.55% | viability [4] 87.4% | viability [5] 90.3% | inhibition [6] 0.92% | RAM network inhibition [7] 1.78%

CC(C)Cc1nc(C(N)=O)c2[nH]c(=O)n(-c3ccc(F)cc3)c2n1
inactive: growth inhibition [1] -21.3% | growth inhibition [2] -27.8% | viability increase [3] -2.13% | viability [4] 100% | viability [5] 91.2% | inhibition [6] 3.68% | RAM network inhibition [7] 8.63%

O=C(Nc1ccccc1C(=O)NCc1ccco1)c1ccccc1
inactive: growth inhibition [1] -21.8% | growth inhibition [2] -6.89% | viability increase [3] -3.16% | viability [4] 100% | viability [5] 90.5% | inhibition [6] 1.55% | RAM network inhibition [7] 8.28%

Cn1cc(CC(=O)NCCCN2CCCC2=O)c2ccccc21
inactive: growth inhibition [1] -3.36% | growth inhibition [2] -11.5% | viability increase [3] -1.83% | viability [4] 99.3% | viability [5] 87.3% | inhibition [6] 0.77% | RAM network inhibition [7] -0.89%

Cc1cc(C)cc(N(CC(=O)N2CCc3ccccc32)S(=O)(=O)c2c(C)noc2C)c1
inactive: growth inhibition [1] -11.2% | growth inhibition [2] -5.73% | viability increase [3] -4.52% | viability [4] 90.4% | viability [5] 89.9% | inhibition [6] 2.83% | RAM network inhibition [7] 0.55%

O=C(CSc1nc2ncccc2[nH]1)NCc1ccccc1
inactive: growth inhibition [1] 0.36% | growth inhibition [2] 13.3% | viability increase [3] -0.06% | viability [4] 101% | viability [5] 86.9% | inhibition [6] 3.13% | RAM network inhibition [7] 3.93%

COc1cccc(-n2c(Cc3cc(=O)[nH]c(=O)[nH]3)nnc2SCC(=O)NC2CCCCC2)c1
inactive: growth inhibition [1] -4.46% | growth inhibition [2] -1.15% | viability increase [3] -1.6% | viability [4] 100% | viability [5] 101% | inhibition [6] 1.86% | RAM network inhibition [7] 3.48%

CC(NC(=O)c1ccc2c(c1)OCO2)C1CCCO1 (configuration not stated)
inactive: growth inhibition [1] -3.77% | growth inhibition [2] 7.33% | viability increase [3] -0.15% | viability [4] 96.8% | viability [5] 94.5% | inhibition [6] 1.44% | RAM network inhibition [7] -0.53%

O=C(CN1C(=O)c2ccccc2S1(=O)=O)NC1CC2CCC1C2 (configuration not stated)
inactive: growth inhibition [1] 0.325% | growth inhibition [2] -9.88% | viability increase [3] -1.68% | viability [4] 98.6% | viability [5] 89.9% | inhibition [6] 1.11% | RAM network inhibition [7] -0.63%

CCOC(=O)c1c(C)c(-c2ccccc2)n(CC(=O)N2CCCC2)c1C
inactive: growth inhibition [1] -8.25% | growth inhibition [2] -12.4% | viability increase [3] -3.38% | viability [4] 87.6% | viability [5] 92.3% | inhibition [6] 1.31% | RAM network inhibition [7] 2.73%
